Results published in ChEMBL document CHEMBL1649131, “Tigecycline therapy significantly reduces the concentrations of inflammatory pulmonary cytokines and chemokines in a murine model of Mycoplasma pneumoniae pneumonia” (Antimicrob Agents Chemother, 2009).
In brackets after ≈: the same amount, converted by molar mass. Activity calls are given as the source filed them. The calls are words filed in the database; no cut-off is given here.

Columns and labels:
Mus musculus [1] = assay: Immunological activity in BALB/c mouse infected with Mycoplasma pneumoniae ATCC 29342 assessed as decrease in MIG level in bronchoalveolar lavage fluid at 10 mg/kg, sc on first day followed by regimen of 5 mg/kg for 5 days measured after 1 days; type: functional, organism-based
Method in brief: (§1)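 In BALB/c females infected intranasally with 10^7 CFU M. pneumoniae, sc dosing ran daily from day 1: 10 mg/kg first, then 5 mg/kg; saline placebo. BAL (500 µl SP4 broth via trachea) was collected ~24 h after the last dose at 1, 3 or 6 days of therapy, and cytokine/chemokine concentrations were measured, given as mean ± SD. There were 10 mice/group per time point; t test and two-way ANOVA were used, P<0.05.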

Mus musculus [2] = assay: Immunological activity in BALB/c mouse infected with Mycoplasma pneumoniae ATCC 29342 assessed as decrease in MIG level in bronchoalveolar lavage fluid at 10 mg/kg, sc on first day followed by regimen of 5 mg/kg for 5 days measured after 3 days; type: functional, organism-based; method in brief: as §1
Mus musculus [3] = assay: Immunological activity in BALB/c mouse infected with Mycoplasma pneumoniae ATCC 29342 assessed as decrease in MIG level in bronchoalveolar lavage fluid at 10 mg/kg, sc on first day followed by regimen of 5 mg/kg for 5 days measured after 6 days; type: functional, organism-based; method in brief: as §1
Mus musculus [4] = assay: Immunological activity in BALB/c mouse infected with Mycoplasma pneumoniae ATCC 29342 assessed as decrease in TNFalpha level in bronchoalveolar lavage fluid at 10 mg/kg, sc on first day followed by regimen of 5 mg/kg for 5 days measured after 3 days; type: functional, organism-based; method in brief: as §1
Mus musculus [5] = assay: Immunological activity in BALB/c mouse infected with Mycoplasma pneumoniae ATCC 29342 assessed as decrease in IL-2 level in bronchoalveolar lavage fluid at 10 mg/kg, sc on first day followed by regimen of 5 mg/kg for 5 days measured after 3 days; type: functional, organism-based; method in brief: as §1
Mus musculus [6] = assay: Immunological activity in BALB/c mouse infected with Mycoplasma pneumoniae ATCC 29342 assessed as decrease in IL-4 level in bronchoalveolar lavage fluid at 10 mg/kg, sc on first day followed by regimen of 5 mg/kg for 5 days measured after 3 days; type: functional, organism-based; method in brief: as §1
Mus musculus [7] = assay: Immunological activity in BALB/c mouse infected with Mycoplasma pneumoniae ATCC 29342 assessed as decrease in IL-5 level in bronchoalveolar lavage fluid at 10 mg/kg, sc on first day followed by regimen of 5 mg/kg for 5 days measured after 3 days; type: functional, organism-based; method in brief: as §1
Mus musculus [8] = assay: Immunological activity in BALB/c mouse infected with Mycoplasma pneumoniae ATCC 29342 assessed as decrease in IL-6 level in bronchoalveolar lavage fluid at 10 mg/kg, sc on first day followed by regimen of 5 mg/kg for 5 days measured after 3 days; type: functional, organism-based; method in brief: as §1
Mus musculus [9] = assay: Immunological activity in BALB/c mouse infected with Mycoplasma pneumoniae ATCC 29342 assessed as decrease in IL-10 level in bronchoalveolar lavage fluid at 10 mg/kg, sc on first day followed by regimen of 5 mg/kg for 5 days measured after 3 days; type: functional, organism-based; method in brief: as §1
Mus musculus [10] = assay: Immunological activity in BALB/c mouse infected with Mycoplasma pneumoniae ATCC 29342 assessed as decrease in granulocyte-macrophage colony stimulating factor level in bronchoalveolar lavage fluid at 10 mg/kg, sc on first day followed by regimen of 5 mg/kg for 5 days measured after 3 days; type: functional, organism-based; method in brief: as §1
Mus musculus [11] = assay: Immunological activity in BALB/c mouse infected with Mycoplasma pneumoniae ATCC 29342 assessed as decrease in MIP-1alpha level in bronchoalveolar lavage fluid at 10 mg/kg, sc on first day followed by regimen of 5 mg/kg for 5 days measured after 3 days; type: functional, organism-based; method in brief: as §1
Mus musculus [12] = assay: Immunological activity in BALB/c mouse infected with Mycoplasma pneumoniae ATCC 29342 assessed as decrease in IP-10 level in bronchoalveolar lavage fluid at 10 mg/kg, sc on first day followed by regimen of 5 mg/kg for 5 days measured after 3 days; type: functional, organism-based; method in brief: as §1
Mus musculus [13] = assay: Immunological activity in BALB/c mouse infected with Mycoplasma pneumoniae ATCC 29342 assessed as decrease in KC level in bronchoalveolar lavage fluid at 10 mg/kg, sc on first day followed by regimen of 5 mg/kg for 5 days measured after 3 days; type: functional, organism-based; method in brief: as §1
Mus musculus [14] = assay: Immunological activity in BALB/c mouse infected with Mycoplasma pneumoniae ATCC 29342 assessed as decrease in MCP-1 level in bronchoalveolar lavage fluid at 10 mg/kg, sc on first day followed by regimen of 5 mg/kg for 5 days measured after 3 days; type: functional, organism-based; method in brief: as §1
[15] = Cmax in human serum at […] followed by regimen of […] for every 12 hrs; type: ADME, organism-based; set-up: route intravenous
[16] = AUC (0 to 24 hrs) in human serum at […] followed by regimen of […] for every 12 hrs; type: ADME, organism-based; set-up: time < 24 hr, route intravenous
[17] = Ratio of AUC in human alveolar cells to AUC in human serum at […] followed by […] regimen for every 12 hrs; type: ADME, organism-based, Pneumocyte; conditions: read-out: Ratio AUC
[18] = AUC in mouse pneumoniae model at 5 mg/kg; type: ADME, organism-based; set-up: dose 5 mg/kg; conditions: in vivo
[19] = test system: Mycoplasmoides pneumoniae; assay: Antimicrobial activity against Mycoplasma pneumoniae by agar dilution method; type: functional
[20] = Ratio of Cmax in human lung to Cmax in human serum at […] followed by […] regimen for every 12 hrs; type: ADME, organism-based
[21] = test system: Mycoplasmoides pneumoniae; assay: Antimicrobial activity against Mycoplasma pneumoniae ATCC 29342 infected in BALB/c mouse assessed as decrease in bacterial count in bronchoalveolar lavage fluid at 10 mg/kg, sc on first day followed by regimen of 5 mg/kg for 5 days measured after 6 days; type: functional, organism-based; conditions: M129
Method in brief: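 Female BALB/c mice, 2 months old, inoculated intranasally once (day 0) with 10^7 CFU M. pneumoniae in 50 µl SP4 broth under isoflurane. From day 1, sc once daily for 6 days: 10 mg/kg day 1, then 5 mg/kg, in sterile 0.9% NaCl; saline placebo. BAL with 500 µl SP4 broth ~24 h after last dose; undiluted and 10-fold dilutions plated on SP4 agar at 37°C; colonies counted as log10 CFU/ml; 10 mice/group, two experiments.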

[22] = test system: Mycoplasmoides pneumoniae; assay: Antimicrobial activity against Mycoplasma pneumoniae ATCC 29342 infected in BALB/c mouse assessed as decrease in bacterial infection-induced lung histopathology at 10 mg/kg, sc on first day followed by regimen of 5 mg/kg for 5 days measured after 3 days; type: functional, organism-based; conditions: M129
Method in brief: (§2)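 Infected BALB/c mice (2-month-old females, intranasal 10^7 CFU M. pneumoniae, day 0) dosed sc daily from day 1: 10 mg/kg then 5 mg/kg, saline vehicle/placebo. Lungs with trachea fixed in 10% buffered formalin ~24 h after last dose, whole-mount paraffin sections stained H&E and scored for histopathology (HPS) and parenchymal pneumonia subscore; 10 mice/group per time point, two experiments; two-way ANOVA and t test.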

[23] = test system: Mycoplasmoides pneumoniae; assay: Antimicrobial activity against Mycoplasma pneumoniae ATCC 29342 infected in BALB/c mouse assessed as decrease in bacterial infection-induced parenchymal cell histopathology at 10 mg/kg, sc on first day followed by regimen of 5 mg/kg for 5 days measured after 3 days; type: functional, organism-based; conditions: M129; method in brief: as §2
Mus musculus [24] = assay: Immunological activity in BALB/c mouse infected with Mycoplasma pneumoniae ATCC 29342 assessed as decrease in IL1-beta level in bronchoalveolar lavage fluid at 10 mg/kg, sc on first day followed by regimen of 5 mg/kg for 5 days measured after 1 days; type: functional, organism-based; method in brief: as §1
Mus musculus [25] = assay: Immunological activity in BALB/c mouse infected with Mycoplasma pneumoniae ATCC 29342 assessed as decrease in IL1-beta level in bronchoalveolar lavage fluid at 10 mg/kg, sc on first day followed by regimen of 5 mg/kg for 5 days measured after 3 days; type: functional, organism-based; method in brief: as §1
Mus musculus [26] = assay: Immunological activity in BALB/c mouse infected with Mycoplasma pneumoniae ATCC 29342 assessed as decrease in IL1-beta level in bronchoalveolar lavage fluid at 10 mg/kg, sc on first day followed by regimen of 5 mg/kg for 5 days measured after 6 days; type: functional, organism-based; method in brief: as §1
Mus musculus [27] = assay: Immunological activity in BALB/c mouse infected with Mycoplasma pneumoniae ATCC 29342 assessed as decrease in IL-12 level in bronchoalveolar lavage fluid at 10 mg/kg, sc on first day followed by regimen of 5 mg/kg for 5 days measured after 1 days; type: functional, organism-based; method in brief: as §1
Mus musculus [28] = assay: Immunological activity in BALB/c mouse infected with Mycoplasma pneumoniae ATCC 29342 assessed as decrease in IL-12 level in bronchoalveolar lavage fluid at 10 mg/kg, sc on first day followed by regimen of 5 mg/kg for 5 days measured after 3 days; type: functional, organism-based; method in brief: as §1
Mus musculus [29] = assay: Immunological activity in BALB/c mouse infected with Mycoplasma pneumoniae ATCC 29342 assessed as decrease in IL-12 level in bronchoalveolar lavage fluid at 10 mg/kg, sc on first day followed by regimen of 5 mg/kg for 5 days measured after 6 days; type: functional, organism-based; method in brief: as §1
Mus musculus [30] = assay: Immunological activity in BALB/c mouse infected with Mycoplasma pneumoniae ATCC 29342 assessed as decrease in INF-gamma level in bronchoalveolar lavage fluid at 10 mg/kg, sc on first day followed by regimen of 5 mg/kg for 5 days measured after 1 days; type: functional, organism-based; method in brief: as §1
Mus musculus [31] = assay: Immunological activity in BALB/c mouse infected with Mycoplasma pneumoniae ATCC 29342 assessed as decrease in INF-gamma level in bronchoalveolar lavage fluid at 10 mg/kg, sc on first day followed by regimen of 5 mg/kg for 5 days measured after 3 days; type: functional, organism-based; method in brief: as §1
Mus musculus [32] = assay: Immunological activity in BALB/c mouse infected with Mycoplasma pneumoniae ATCC 29342 assessed as decrease in INF-gamma level in bronchoalveolar lavage fluid at 10 mg/kg, sc on first day followed by regimen of 5 mg/kg for 5 days measured after 6 days; type: functional, organism-based; method in brief: as §1

In the case of `CN(C)c1cc(NC(=O)CNC(C)(C)C)c(O)c2c1C[C@H]1C[C@H]3[C@H](N(C)C)C(O)=C(C(N)=O)C(=O)[C@@]3(O)C(O)=C1C2=O` [TIGECYCLINE], the Activity (Mus musculus [1]) is reported as “Active”, the Activity (Mus musculus [2]) is reported as “Active” and the Activity (Mus musculus [3]) is reported as “Active”. The Activity (Mus musculus [4]) was “Active”, the Activity (Mus musculus [5]) was “inactive” and the Activity (Mus musculus [6]) was “inactive”. The Activity (Mus musculus [7]) was “inactive”, the Activity (Mus musculus [8]) was “inactive” and the Activity (Mus musculus [9]) was “inactive”. The Activity (Mus musculus [10]) was “inactive”, the Activity (Mus musculus [11]) was “Active” and the Activity (Mus musculus [12]) was “Active”. The Activity (Mus musculus [13]) was “inactive”, the Activity (Mus musculus [14]) was “inactive” and the Cmax [15] was 630 ng/mL. The AUC at 24 h [16] was 4700 ng·h/mL, the Kp at 12 h [17] was 78 and the AUC [18] was 2900 ng·h/mL. The MIC [19] was 0.06 µg/mL (≈ 0.102 µM), the Kp at 12 h [20] was 8.6 and the Activity [21] was “Active”. For the same molecule, the Activity [22] was “Active”, the Activity [23] was “Active” and the Activity (Mus musculus [24]) was “Active”. The Activity (Mus musculus [25]) was “Active”, the Activity (Mus musculus [26]) was “Active” and the Activity (Mus musculus [27]) was “Active”. The Activity (Mus musculus [28]) was “Active”, the Activity (Mus musculus [29]) was “Active” and the Activity (Mus musculus [30]) was “Active”. The Activity (Mus musculus [31]) was “Active” and the Activity (Mus musculus [32]) was “Active”.
